MEKK2 WT-MEK5: modulators of MEK5 binding to wildtype MEKK2, primary screen, biochemical, multiplex bead flow cytometry, Alexa488-MEK5; Mitogen-activated protein kinase kinase kinase 2 (Homo sapiens), Q9Y2U5; Alexa488-MEK5 binding to MEKK2 WT; actives lie on both sides; binding response (% of control), % at 10 µM; hit rate 1.1% among 290,000; AID 1531, 2009; in the data active = binding response below about 67% or above about 130%
FID counter: compounds displacing fluorescent DNA intercalator, primary screen, artefact control for HCV NS3 helicase inhibitor project, biochemical, FID fluorescence | DNA fluorescent intercalator displacement | inhibition, % at 7.9 µM | hit rate 0.17% among 290,000 | AID 1845, 2009; in the data active = inhibition above about 37%;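 note: 0% = vehicle and 100% = reference compound; higher means more ethidium bromide displaced from hairpin DNA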
MEKK3 PB1 HTS: modulators of MEKK3-MEK5 PB1 binding, primary screen, biochemical, wildtype MEKK3, multiplex bead flow cytometry, Alexa488-MEK5 | bead-based flow cytometry, Alexa488-MEK5 binding to MEKK3; actives lie on both sides; 0 = blocked by unlabeled MEK5, 100 = vehicle | AID 1529, 2009 | binding response (% of control), % at 10 µM | Mitogen-activated protein kinase kinase kinase 3 (Homo sapiens), Q99759 | hit rate 1.4% among 290,000;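 active = binding response more than 3 SD above or below the average of its plate-row segment, actives on both sides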;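 note: Alexa488 bead fluorescence after subtracting the streptavidin-only scavenger bead signal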
Target sequence (Q99759 whole entry, looked up): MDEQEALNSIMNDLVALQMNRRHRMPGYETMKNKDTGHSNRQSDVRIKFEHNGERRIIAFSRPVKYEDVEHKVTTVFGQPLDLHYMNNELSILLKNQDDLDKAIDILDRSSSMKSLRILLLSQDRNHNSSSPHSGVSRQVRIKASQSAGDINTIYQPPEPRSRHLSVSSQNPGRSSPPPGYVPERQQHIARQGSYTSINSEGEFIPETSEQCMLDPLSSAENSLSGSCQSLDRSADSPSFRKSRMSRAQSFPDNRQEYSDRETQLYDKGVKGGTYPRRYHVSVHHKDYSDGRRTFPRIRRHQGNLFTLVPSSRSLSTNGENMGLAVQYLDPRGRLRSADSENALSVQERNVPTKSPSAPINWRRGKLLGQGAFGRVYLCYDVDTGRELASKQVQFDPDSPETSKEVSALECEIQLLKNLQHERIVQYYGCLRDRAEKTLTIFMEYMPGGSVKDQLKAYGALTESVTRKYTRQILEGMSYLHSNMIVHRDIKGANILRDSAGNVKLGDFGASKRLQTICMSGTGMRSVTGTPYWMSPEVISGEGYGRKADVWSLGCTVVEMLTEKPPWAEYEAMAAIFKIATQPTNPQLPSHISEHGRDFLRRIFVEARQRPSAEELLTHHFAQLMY
T cruzi repl: inhibitors of intracellular T. cruzi growth, primary screen, luminescence, NIH3T3 host cells. AID 1885, 2009. inhibition, % (concentration not given with the values). hit rate 1.4% among 300,000. T. cruzi beta-gal in NIH3T3, 90 h;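 active = mean inhibition across valid replicates above about 55%, limit read from the data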;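 note: signal also drops with host cell toxicity which is not excluded here; 0% = plate median of DMSO wells and 100% = zero luminescence signal; higher percent means less beta-gal luminescence so fewer parasites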
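Read-out: Parasite load inhibition, % | Test system: Mouse NIH/3T3 fibroblasts infected with β-gal-expressing T. cruzi Tulahuen C4 | Amount: 5,000 cells/well | Medium: DMEM, 2% fetal bovine serum | Signal: GalScreen β-gal luminescence, detergent lysis, 60 min | Timing: 3 h attach, ≥90 h co-culture | Also added: Tulahuen C4 trypomastigotes, 5000/well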
MEKK2 mut-MEK5: MEK5 binding signal on mutant MEKK2 PB1, primary screen, biochemical, multiplex bead flow cytometry, Alexa488-MEK5. Alexa488-MEK5 binding to MEKK2 mutant. percent response, % at 10 µM. hit rate 0.35% among 290,000. AID 1530, 2009; in the data active = percent response above about 24%, passing the limit was not always enough
NS3 helicase inh: inhibitors of HCV NS3 helicase, primary screen, biochemical, Cy5 molecular beacon fluorescence. NS3 helicase DNA unwinding. inhibition, % at 10.9 µM. hit rate 0.56% among 290,000. AID 1800, 2009;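 active = inhibition above the mean of all tested compounds plus 3 SD, set per campaign, cut at about 35% in these data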;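 note: 0% = DMSO wells and 100% = thioflavine S control wells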
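Measured by: Cy5 fluorescence, 0 and 60 min reads / Assay system: NS3 helicase fragment of HCV / Control set: low DMSO, high thioflavine S at 110 µM / Times: 1 h reaction at 25 °C, ATP-initiated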
MEKK2wt confirm: modulators of MEK5 binding to wildtype MEKK2, confirmation, biochemical, single concentration, multiplex bead flow cytometry; shares compounds with MEKK3 PB1 HTS; Alexa488-MEK5 binding to MEKK2 WT; actives lie on both sides; binding response (% of control), % at 10 µM; hit rate 2.4% among 5,900; AID 1892, 2009; in the data active = binding response below about 16% or above about 210%; inactive = in between
MEKK2mut-MEK5: mutant MEKK2 PB1-MEK5 binding signal retest – biochemical, single concentration, multiplex bead flow cytometry, confirmation. shares compounds with MEKK3 PB1 HTS. Alexa488-MEK5 binding to MEKK2 mutant. percent response, % at 10 µM. hit rate 2% among 5,900. AID 1893, 2009; in the data active = percent response mostly above about 71%, no sharp cut-off; inactive = mostly below about 38%;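 note: higher means compound restores mutant binding toward wildtype level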
MEKK3 confirm: MEKK3 wild-type PB1 binding to MEK5, inhibitors, confirmation, biochemical, bead multiplex flow cytometry, single concentration, wildtype | shares compounds with MEKK3 PB1 HTS | Alexa488-MEK5 binding to MEKK3; hits give low values | binding response (% of control), % at 10 µM | hit rate 1.8% among 5,900 | AID 1894, 2009;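 active = binding response below 72% of control, or above a set upper limit, though filed actives all read lower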;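 note: 100% = DMSO only wells and 0% = binding blocked by excess unlabeled MEK5; lower values mean stronger disruption of MEK5 binding to MEKK3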
The depositor's hits bear a star; x = not tested or not shown; [ ] = another dose, or the depositor's remark. A selection: hits, their analogues and other compounds. The true share with any hit is near 4.1%.

SMILES	MEKK2 WT-MEK5	FID counter	MEKK3 PB1 HTS	T cruzi repl	MEKK2 mut-MEK5	NS3 helicase inh	MEKK2wt confirm	MEKK2mut-MEK5	MEKK3 confirm
COc1ccc(/C=C2\SC(=S)N(CC(=O)Nc3nnc(C)s3)C2=O)cc1	84	-3	92	-28	-6	8	x	x	x
CC(=O)Nc1c(C(=O)N2CCCCCC2)cnn1-c1ccccc1	86	-2	81*[inhibitor]	0	-11	0	105	-5	102
CCN(CC)CCNC(=S)NC(=O)c1cn(-c2ccccc2)nc1-c1ccc(OC)cc1	148*	12	107	17	28	-55	138	21	109
COc1ccc(NC(=O)N(Cc2cccs2)Cc2cc3cc4c(cc3[nH]c2=O)OCO4)cc1	100	-6	137*	23	1	-2	99	2	104
COc1ccc2ccccc2c1-c1sc(Nc2ccccc2)n[n+]1-c1ccc(F)cc1	155*	19	110	61*	43*	-100	169	39	106
Cc1ccc(C(=O)OCn2ncc(Cl)c(Cl)c2=O)cc1	99	-1	99	50	0	-2	x	x	x
CN1CCC2(CC1)N=C(c1ccc(F)cc1)C(=S)N2C(=O)c1ccc(C(C)(C)C)cc1	147*	14	101	30	44	-5	115	2	99
O=C(Nc1ccc(F)cc1)OCCN1CCN(Cc2ccccc2)CCC1=O	2.0*[inhibitor]	-7	2.0*[inhibitor]	-12	-2	-1	103	-3	100
CCCCc1cc(=O)oc2cc(OCC(=O)Nc3ccccn3)ccc12	103	-15	101	2	0	-2	x	x	x
COc1ccc(/C=N/Nc2nc(=O)[nH]nc2C)cc1[N+](=O)[O-]	105	0	124	-11	0	1	x	x	x
CCN(CC)CCN(C(=O)c1ccc2c(c1)CCCC2)c1nc2ccc(OC)cc2s1	130	35	106	28	18	-40	x	x	x
CCOC(=O)C1CCCN(S(=O)(=O)c2ccc(S(=O)(=O)N3CCCC3)cc2)C1 (stereo unspecified)	x	x	x	8	x	x	x	x	x
Cc1ncc(CO)c(/C=N/NC(=O)c2ccccc2Br)c1O	5.0*[inhibitor]	-2	99	6	2	-4	101	2	105
c1ccc(-c2csc3ncnc(NCCCN4CCOCC4)c23)cc1	105	3	106	7	-3	-1	x	x	x
COc1cc2c(cc1OC)C(C(=O)Nc1ccc(F)c(Cl)c1)CC(=O)N2 (stereo unspecified)	113	-3	108	8	17	2	x	x	x
CSc1ccccc1NC(=O)CN(C)CC(=O)Nc1cc(C)ccc1C	96	-30	68*[inhibitor]	-5	-2	6	99	-13	99
COc1ccc(/C=C/CN2CCCC(CO)(Cc3cccc(Cl)c3)C2)cc1 (stereo unspecified)	159*	16	110	47	6	-67	113	15	102
CCOC(=O)N1CCN(S(=O)(=O)c2c(C(=O)N3CCCCC3)c(C)n(C)c2C)CC1	97	-29	100	-17	-1	-4	x	x	x
COc1ccc(CC(=O)NC(C)c2ccc(S(N)(=O)=O)cc2)cc1S(=O)(=O)N1CCOCC1 (stereo unspecified)	104	-9	99	-3	5	7	x	x	x
N#Cc1nc(-c2cccs2)oc1NCCN1CCOCC1	x	3	x	4	x	-11	x	x	x
O=C(COc1c(F)c(F)cc(F)c1F)NC(=O)NC1CCCC1	60	-11	56*[inhibitor]	-16	-8	-4	101	5	100
O=c1c2ccccc2c(C=NC2CCN(Cc3ccccc3)CC2)c(O)n1Cc1ccc2c(c1)OCO2	154*	4	101	54	18	-51	156	20	96
Cc1ccc(-c2nc(C(=O)NCCCN3CCOCC3)cc3c2[nH]c2ccccc23)cc1	142*	10	101	57*	21	-101	156	41	108
CC(=O)c1cccc(NS(=O)(=O)c2c(C(=O)N3CCOCC3)c(C)n(C)c2C)c1	105	-13	104	-4	3	3	x	x	x
Cc1ccc(C(=O)N/C(=C\c2ccc(-c3cccc([N+](=O)[O-])c3)o2)C(=O)NCCCN(C)C)cc1	141*	31	112	2	22	-57	113	6	95
SMILES	MEKK2 WT-MEK5	FID counter	MEKK3 PB1 HTS	T cruzi repl	MEKK2 mut-MEK5	NS3 helicase inh	MEKK2wt confirm	MEKK2mut-MEK5	MEKK3 confirm
O=C(Cc1ccc(F)cc1)NCc1cccnc1	92	-2	96	-34	-3	5	x	x	x
Cc1ccc(-n2[nH]c(C)c(C=NCc3ccncc3)c2=O)cc1	125	-10	130*	-3	26	4	98	1	102
COc1ccc(C)cc1N(C(=O)COc1cccc(F)c1)c1nc2ccccc2s1	108	-3	143*	30	1	-7	96	-7	87
CCOc1nc(Nc2ccc(OC)c(Cl)c2)nc(N2CCN(c3ccc(OC)cc3)CC2)n1	77	3	79*[inhibitor]	46	33*	2	112	4	103
CCOc1cc(CNC2CCCC2)cc(Cl)c1OCc1ccccc1	141*	39*	105	43	22	-72	115	19	103
O=C(Nc1ccccc1)Nc1cnccn1	101	-3	98	3	6	3	x	x	x
COc1ccc(S(=O)(=O)N2CCOC23CCN(S(C)(=O)=O)CC3)cc1	x	x	x	1	x	x	x	x	x
O=C(NCCc1ccccc1)C1CCC(=O)N1CCc1ccccc1 (stereo unspecified)	99	-11	98	-4	0	-5	x	x	x

Compound activity as filed in PubChem BioAssay.
